# Screens as filed in PubChem.
# CYP2C19 inh: human CYP2C19 inhibition. P33261. CYP2C19 Supersomes, luciferin-H EGE luminescence, 30 min. inhibition, % at 5 µM. 21% of 96,000 active;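 active means CYP2C19 inhibition above a set limit at 5 µM in the primary screen, cut at about 50% in these data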;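 further: plate controls were negative control wells for no effect and 2.5 mM tranylcypromine positive control for full effect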
# Cav32 inh: blocks human Cav3.2 T-type calcium channel; O95180; Cav3.2-expressing cells, Fluo-4 calcium fluorescence FDSS; stronger effect = lower value; B-score at 10 µM; 4% of 100,000 active; AID 449739;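 active means single-dose well whose peak fluorescence ratio is a statistical outlier from its plate by either plate-standardised score or position-corrected B-score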
# HIV Rev-RRE inh: disrupts HIV-1 Rev binding to RRE RNA; Rev peptide-RRE RNA binding, FRET; inhibition, % at 8 µM; 0.79% of 97,000 active; AID 704;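 active means inhibition above the screen-wide mean plus 3 SD, cut at about 35% in these data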;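 further: 0% = median DMSO wells and 100% = median Neomycin B control wells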
# Target sequence (P05866 whole entry, looked up): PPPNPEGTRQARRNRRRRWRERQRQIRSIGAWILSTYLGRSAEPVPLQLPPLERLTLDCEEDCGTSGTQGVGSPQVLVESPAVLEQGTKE
#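 Test system: Cy5-tagged RRE RNA duplex with fluorescein-tagged Rev peptide | Read-out: % inhibition of FRET ratio versus controls | Probe or stimulus: Labelled Rev peptide | Incubation: 5 min RNA-compound premix plus 15 min binding step, 25 °C | Technique: FRET fluorescence readout | Benchmarks: DMSO low control, neomycin B high control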
# CYP2C9 act: activators of human CYP2C9; 1.4% of 96,000 active; activation factor at 5 µM; AID 1024; P11712; recombinant CYP2C9, luciferin-H conversion, luminescence; stronger effect = higher value; factor 1 = untreated enzyme, 0 = blocked;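 active means activation factor of 2 or more for CYP2C9 at a 5 µM dose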;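 further: 0 = sulfaphenazole-blocked wells and 1 = vehicle-only wells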
# Target sequence (P11712 whole entry, looked up): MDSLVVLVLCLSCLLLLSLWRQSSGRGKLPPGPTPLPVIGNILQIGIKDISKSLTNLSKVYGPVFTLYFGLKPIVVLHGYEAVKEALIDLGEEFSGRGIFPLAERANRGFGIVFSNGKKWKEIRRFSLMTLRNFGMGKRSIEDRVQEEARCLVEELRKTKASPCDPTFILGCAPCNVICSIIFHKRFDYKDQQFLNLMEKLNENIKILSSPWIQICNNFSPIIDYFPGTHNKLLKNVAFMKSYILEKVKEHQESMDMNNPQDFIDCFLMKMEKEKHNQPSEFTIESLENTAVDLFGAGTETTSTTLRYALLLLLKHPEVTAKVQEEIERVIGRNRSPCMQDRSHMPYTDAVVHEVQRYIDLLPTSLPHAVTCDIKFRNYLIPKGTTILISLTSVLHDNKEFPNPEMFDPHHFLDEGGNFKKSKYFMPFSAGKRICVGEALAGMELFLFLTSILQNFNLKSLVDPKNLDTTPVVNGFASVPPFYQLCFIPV
# CYP2C19 activ: cytochrome P450 2C19 (human) activation | P33261 | recombinant CYP2C19, luciferin-H EGE luminescence; stronger effect = higher value; 0 = fully inhibited enzyme, 1 = untreated enzyme | activation factor at 5 µM | 96,000 tested, under 10 active;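 active means activation factor of at least 2 at 5 µM in the primary screen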;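 further: 0 = wells with 2.5 mM tranylcypromine and 1 = vehicle-only wells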
# CYP2C9 inhib: inhibitors of human CYP2C9; P11712; CYP2C9 Supersomes, luciferin-H conversion, luminescence; inhibition, % at 5 µM; 20% of 96,000 active; AID 777;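 active means blocking of liver enzyme CYP2C9 beyond about 50% at 5 µM, limit read from the data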
# An asterisk follows results filed as active; x = no result shown. In the library only some 27% were active in any assay of this set; here they are far more common.
SMILES,CYP2C19 inh,Cav32 inh,HIV Rev-RRE inh,CYP2C9 act,CYP2C19 activ,CYP2C9 inhib
COc1ccc(CC(=O)NCc2cccs2)cc1,30,-1.3,-1,0.9,0.7,12
CC(C)Oc1ccc(C(=O)Nc2ccccc2N2CCCC2)cc1,31,-2.7,2,0.6,0.7,37
CCC1(CC)NC(=O)N(CC(=O)Nc2sc3c(c2C(N)=O)CCC3)C1=O,39,0.54,15,0.3,0.6,74*
COc1ccccc1N1CC(C(=O)OCC(=O)c2ccc(F)cc2)CC1=O (configuration not stated),26,0.75,3,1.6,0.7,-64
C#C[C@]1(O)CCC2C3CCC4=Cc5oncc5CC4(C)C3CCC21C (some centres not stated),x,-4.8*,x,x,x,x
COc1ccc(OCCCCOc2ccccc2Cl)cc1,-13,0.42,21,1.1,1.1,-13
Cc1ccc(S(=O)(=O)/C(C#N)=C/c2c(N3CCN(C)CC3)nc3ccccn3c2=O)cc1,17,2.3,10,0.2,0.8,81*
N#CCCN1CCN(Cn2c3ccccc3c3ccccc32)CC1,40,0.073,1,1.2,0.6,-20
CNC(=O)C1CCCN1S(=O)(=O)c1ccc(OC)cc1 (configuration not stated),3,0.039,5,1.3,1,-25
COCCn1c(=O)[nH]c2cc(C(=O)NCC3CCCO3)ccc2c1=O (configuration not stated),-4,0.5,10,1,1,2
Cn1c(NCc2c(O)ccc3ccccc23)nc2ccccc21,3,x,9,1.1,1,-6
COc1cccc(CNC(=O)C2CCCN(S(=O)(=O)c3cccc4nonc34)C2)c1 (configuration not stated),11,0.56,5,0.7,0.9,28
COc1ccc(NC(=O)CSc2nnc(Cc3cccs3)n2-c2ccc(C)cc2)cc1,73*,-5.3*,6,0.5,0.3,51*
CC(C)C(=O)c1cn(CC(=O)N2CCCc3ccccc32)c2ccccc12,42,-1.8,13,0.3,0.6,74*
COC(=O)C(CCCCN1C(=O)C2C3C=CC(C3)C2C1=O)N1C(=O)C2C3C=CC(C3)C2C1=O (configuration not stated),47,1.1,-4,0.4,0.5,59*
FC(F)(F)c1nc(N2CCCC2)ncc1-c1nnnn1-c1ccc(Cl)cc1,90*,-4.8*,6,0.6,0.1,39
Cc1ccc(S(=O)(=O)NCCOCCNS(=O)(=O)c2ccc(C)cc2)cc1,68*,-0.47,4,2*,0.3,-101
COc1ccc(CCNC(=O)CSc2nncn2N)cc1OC,10,-0.022,9,0.9,0.9,8
Cc1cc(NC(=O)CCSc2nc(-c3ccco3)cc(C(F)(F)F)n2)n(-c2ccccc2)n1,x,-4.1,5,x,x,x
O=C(NC12CC3CC(CC(C3)C1)C2)c1ccc(S(=O)(=O)N2CCOCC2)cc1,-6,x,2,1,1.1,0
Cc1cc(C)nc(NS(=O)(=O)c2ccc(NC(=O)c3ccc(S(=O)(=O)N4CCOCC4)cc3)cc2)n1,-7,0.89,0,1,1.1,-4
Cc1cc(C2C(C#N)=C(N)OC3=C2C(=O)CC(C)(C)C3)c(C)s1 (configuration not stated),38,3.3,1,0.7,0.6,34
Cc1ccc(NC(=O)CN(C)S(=O)(=O)c2cccs2)cc1C,79*,0.98,0,0.8,0.2,17
CC(=O)Nc1ccc(S(=O)(=O)Nc2ccc(NC(=O)c3ccco3)cc2)cc1,-1,0.45,4,0.8,1,20
O=C(CCCCCN1C(=O)c2ccccc2C1=O)Nc1ccc(S(=O)(=O)N2CCCCC2)cc1,26,-1.7,18,0.2,0.7,83*
SMILES,CYP2C19 inh,Cav32 inh,HIV Rev-RRE inh,CYP2C9 act,CYP2C19 activ,CYP2C9 inhib
CC1(C)SCC2C(=O)N3C(CSC3(C)C)C(=O)N21 (configuration not stated),14,0.45,4,0.9,0.9,10
COc1cc(/C=C(\C#N)c2nc3ccccc3[nH]2)c([N+](=O)[O-])cc1OCc1ccccc1,43,-1.9,15,0.2,0.6,76*
CSc1ccccc1NC(=O)CN(Cc1ccccc1)S(C)(=O)=O,24,-0.2,-6,0.8,0.8,23
Cc1cc(=O)n2nc(N3CCC(C(=O)NC4CCCc5ccccc54)CC3)sc2n1 (configuration not stated),15,0.93,x,0.8,0.8,21
CNC(=O)Nc1ccccc1NC(=O)NC,-8,0.37,5,1.2,1.1,-17
COc1ccc(Cl)cc1N1C(=O)/C(=C\c2sccc2C)N=C1SCC(=O)NC1CC1,97*,-6.2*,11,0,0,97*
Cc1cccc(NC(=O)Cn2cnc3sc(C)c(S(=O)(=O)N4CCC(C)CC4)c3c2=O)n1,x,0.00058,11,x,x,x
CCOC(=O)C1C(=O)CC(C)(O)C(C(=O)OCC)C1c1ccc(OCC)cc1 (configuration not stated),1,0.48,-2,0.9,1,7
COc1ccccc1NC(=O)/C(C#N)=C/C=C/c1ccco1,-4,-1.5,5,3*,1,-203
CCC(C)NCCOCCSc1ccc(Cl)cc1 (configuration not stated),33,1.2,-5,0.8,0.7,18
O=S(=O)(C/C(=C/CO)S(=O)(=O)c1ccccc1)c1ccccc1,36,x,8,0.8,0.6,20
COC(=O)C1=C(C)N(CCc2ccc(OC)c(OC)c2)C(=O)C1,65*,0.47,1,0.8,0.4,16
O=C1C2C(C(=O)N1Cc1cccnc1)C1C=CC2C12CC2 (configuration not stated),66*,1,1,1,0.3,-1
O=C(c1ccncc1)c1ccc(N2CCN(C3CC(=O)N(Cc4ccccc4)C3=O)CC2)cc1 (configuration not stated),86*,0.61,15,0.4,0.1,60*
COc1cccc(N2CCN(C(=O)NC3CCCCC3)CC2)c1,30,1.5,7,0.4,0.7,56*
CCN(CC)c1nc2ccccc2nc1-n1nc(C)cc1C,48,-0.89,12,0.6,0.5,39
N#Cc1nc(COc2cccc(Cl)c2)oc1N1CCCC1,98*,-3,16,0.8,0,18
Cc1ccc(N(Cc2ccccc2F)S(C)(=O)=O)cc1C,98*,-1.2,9,0.3,0,73*
Cn1nc(-c2ccc(Cl)cc2)c2cc(C(=O)NCC3CCCO3)sc21 (configuration not stated),28,0.97,1,0.5,0.7,53*
Cc1ccc(-n2cnc3cc(NCc4cccs4)ccc32)cc1,90*,-3.8,-3,0.1,0.1,93*
Cc1ccc2c(Cl)c(C(=O)NCC3CCCO3)sc2c1 (configuration not stated),28,-0.24,9,0.9,0.7,7
COCCNC(=O)c1onc(CSc2ccc(F)c(F)c2)c1C(=O)O,20,-0.43,0,0.8,0.8,20
Cc1cc(NC(=O)CCC(=O)N(c2ccccc2)C(C(=O)NC2CCCCC2)c2cccs2)no1 (configuration not stated),x,-3,3,x,x,x
Cc1nn2c(=O)nc3sc4c(c3c2[nH]c1=O)CCCC4,x,0.14,7,x,x,x
Cc1cc(C(=O)CSc2nnc(-c3ccc(F)cc3)o2)c(C)n1CC1COc2ccccc2O1 (configuration not stated),45,-2.7,1,0.5,0.5,54*
